In ChEMBL document CHEMBL1142696, “Design and synthesis of melanocortin peptides with candidacidal and anti-TNF-alpha properties” (2005) one finds Inhibition data, which are given here for 14 compounds.

The term Inhibition denotes the change of the read-out against control, counted positive when it falls. Higher therefore signals a response far below the control.

The test system of one assay is Candida albicans. Put plainly: Inhibition of Candida albicans colony forming units (CFU) at 1e-4 M compound. Type of assay: functional. The gist of the method:
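Six C. albicans isolates (five clinical, ATCC 24433), grown 48 h at 32 °C in Sabouraud-dextrose broth, washed and held in distilled water. 1 × 10^6 cells exposed to peptide at 10^-4 M final, 2 h at 37 °C; water controls. Diluted, plated on blood agar for 48 h at 37 °C, colonies counted manually. Kill = 100 − (test CFU/control CFU × 100). Triplicates, two independent experiments.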

For another assay, the system named is PBMC. The assay is described as follows: Inhibition of tumor necrosis factor alpha release by endotoxin stimulated human peripheral blood mononuclear cells at 1e-4 M. Type of assay: functional. The gist of the method: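 Human PBMC from five normal donors, isolated by Ficoll-Hypaque density centrifugation, washed in PBS and kept in RPMI 1640 with HEPES, glutamine, 10% FCS and penicillin/streptomycin. Cells at 2.5 × 10^5 per well were held 24 h at 37 °C, 5% CO2 with E. coli 055:B5 endotoxin 1 ng/mL plus peptide 10^-4 M. Supernatant TNF-α measured by immunoassay; % inhibition versus saline control, mean ± SD.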

Molecules are shown by their SMILES. Non-standard residues stand in square brackets, D forms with d. Residues, ends and D or L forms follow the SMILES beside them. d2Nal = N[C@H](Cc1ccc2ccccc2c1)C(=O)O Bounds are passed on as bounds.

In the case of `CC(C)[C@H](NC(=O)[C@H](Cc1ccccc1)NC(=O)[C@H](CCCCN)NC(=O)CNC(=O)[C@H](Cc1c[nH]c2ccccc12)NC(=O)[C@H](CCCN=C(N)N)NC(=O)[C@@H](Cc1ccc2ccccc2c1)NC(=O)[C@H](C)N)C(N)=O`, the Inhibition is 62.8% in the assay with Candida albicans and below 10% in the assay on PBMC.

As to `NC(=O)[C@H](Cc1c[nH]c2ccccc12)NC(=O)[C@H](CCCN=C(N)N)NC(=O)[C@@H](Cc1ccc2ccccc2c1)NC(=O)[C@@H](N)Cc1c[nH]cn1`, the Inhibition came to 43% with Candida albicans and 13.9% in the assay with PBMC.

`CC(C)[C@H](NC(=O)[C@H](Cc1ccccc1)NC(=O)[C@H](CCCCN)NC(=O)CNC(=O)[C@H](Cc1c[nH]c2ccccc12)NC(=O)[C@H](C)NC(=O)[C@@H](Cc1ccc2ccccc2c1)NC(=O)[C@@H](N)Cc1c[nH]cn1)C(N)=O`: the results for the Inhibition in the assay on Candida albicans and in the assay with PBMC were 95.7% and 23%, respectively.

On to `CC(C)[C@H](NC(=O)[C@H](Cc1ccccc1)NC(=O)[C@H](CCCCN)NC(=O)CNC(=O)[C@H](C)NC(=O)[C@H](CCCN=C(N)N)NC(=O)[C@@H](Cc1ccc2ccccc2c1)NC(=O)[C@@H](N)Cc1c[nH]cn1)C(N)=O`, for which the Inhibition in the assay on Candida albicans worked out at 24.9%; with PBMC, 18.1%.

As to `CC(C)[C@H](NC(=O)[C@H](Cc1ccccc1)NC(=O)[C@H](CCCCN)NC(=O)CNC(=O)[C@H](Cc1c[nH]c2ccccc12)NC(=O)[C@H](CCCN=C(N)N)NC(=O)[C@H](N)Cc1ccc2ccccc2c1)C(N)=O`, the Inhibition with Candida albicans was 51.4%; in the assay with PBMC, below 10%.

With `CC(C)[C@H](NC(=O)[C@H](Cc1ccccc1)NC(=O)[C@H](CCCCN)NC(=O)CN)C(N)=O` (H-GKFV-NH2), the values for the Inhibition in the assay on Candida albicans and with PBMC were 5% and below 10%, respectively.

Consider `CC(C)[C@H](NC(=O)[C@H](Cc1ccccc1)NC(=O)[C@H](CCCCN)NC(=O)CNC(=O)[C@H](Cc1c[nH]c2ccccc12)NC(=O)[C@H](CCCN=C(N)N)NC(=O)[C@H](C)NC(=O)[C@@H](N)Cc1c[nH]cn1)C(N)=O` (H-HARWGKFV-NH2), for which the Inhibition in the assay with Candida albicans is recorded as 49.9%; in the assay with PBMC it was below 10%.

For the compound `CC(C)[C@H](NC(=O)[C@H](Cc1ccccc1)NC(=O)[C@H](CCCCN)NC(=O)CNC(=O)[C@H](Cc1c[nH]c2ccccc12)NC(=O)[C@H](CCCNC(=N)N)NC(=O)[C@H](Cc1ccccc1)NC(=O)[C@@H](N)Cc1cnc[nH]1)C(N)=O` (H-HFRWGKFV-NH2), the Inhibition in the assay with Candida albicans is on record as 90.8%; with PBMC, below 10%.

As to `CC(C)[C@H](NC(=O)[C@@H]1CCCN1C(=O)[C@H](CCCCN)NC(=O)CNC(=O)[C@H](Cc1c[nH]c2ccccc12)NC(=O)[C@H](CCCN=C(N)N)NC(=O)[C@H](Cc1ccccc1)NC(=O)[C@@H](N)Cc1c[nH]cn1)C(N)=O` (H-HFRWGKPV-NH2), the figures for the Inhibition with Candida albicans and in the assay with PBMC were 59.4% and 12.3%, respectively.

On to `CC(C)[C@H](NC(=O)[C@H](Cc1ccccc1)NC(=O)[C@H](CCCCN)NC(=O)CNC(=O)[C@H](Cc1c[nH]c2ccccc12)NC(=O)[C@H](CCCN=C(N)N)NC(=O)[C@@H](Cc1ccc2ccccc2c1)NC(=O)[C@@H](N)Cc1c[nH]cn1)C(N)=O` (H-H[d2Nal]RWGKFV-NH2), for which the Inhibition in the assay with Candida albicans came out at 99.8%; in the assay with PBMC it was 18.7%.

As to `CC(C)[C@H](NC(=O)[C@@H]1CCCN1C(=O)[C@H](CCCCN)NC(=O)CNC(=O)[C@H](Cc1c[nH]c2ccccc12)NC(=O)[C@H](CCCN=C(N)N)NC(=O)[C@@H](Cc1ccc2ccccc2c1)NC(=O)[C@@H](N)Cc1c[nH]cn1)C(N)=O` (H-H[d2Nal]RWGKPV-NH2), the Inhibition amounted to 95.3% with Candida albicans and 41.8% in the assay with PBMC.

Consider `CC(C)[C@H](NC(=O)[C@H](Cc1ccccc1)NC(=O)[C@@H](N)CCCCN)C(N)=O` (H-Lys-Phe-Val-NH2), for which the Inhibition with Candida albicans is 2.7%; with PBMC, below 10%.

With `CC(C)[C@H](NC(=O)[C@H](Cc1ccccc1)NC(=O)[C@H](CCCCN)NC(=O)CNC(=O)[C@H](Cc1c[nH]c2ccccc12)NC(=O)[C@@H](N)CCCN=C(N)N)C(N)=O` (H-RWGKFV-NH2), the Inhibition with Candida albicans is given as 19.3%; in the assay on PBMC, below 10%.

With `CC(C)[C@H](NC(=O)[C@H](Cc1ccccc1)NC(=O)[C@H](CCCCN)NC(=O)CNC(=O)[C@@H](N)Cc1c[nH]c2ccccc12)C(N)=O` (H-WGKFV-NH2), the Inhibition in the assay with Candida albicans is on record as 5.7%; with PBMC, below 10%.
